Experimental data as given in ChEMBL document CHEMBL3272012, “5-(Tetradecyloxy)-2-furancarboxylic acid and related hypolipidemic fatty acid-like alkyloxyarylcarboxylic acids” (J Med Chem, 1977).
Values belong to the molecule of their own block, whether it stands above or below them.

Legend:
[1] = system: Rattus norvegicus; assay: Hypolipidemic activity in Wistar rat assessed as reduction in plasma cholesterol level at 489 umol/kg/day administered through diet for 4 days; assay type: functional; settings: 96 h
Summary of the method: (§1)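 Young male Wistar rats, 170-190 g initial weight, groups of six, given compound mixed thoroughly into Purina Lab Chow ad libitum for 4 or 10 days as stated. Daily dose calculated from food consumption and body weight. Bled by cardiac puncture at end of treatment; plasma cholesterol measured by automated procedure. Expressed as percent reduction versus simultaneous untreated control group; Student's t test.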

[2] = system: Rattus norvegicus; assay: Hypolipidemic activity in Wistar rat assessed as reduction in plasma triglyceride level at 489 umol/kg/day administered through diet for 4 days; assay type: functional; settings: 96 h
[3] = system: Rattus norvegicus; assay: Increase in liver weight in Wistar rat at 420 umol/kg/day administered through diet for 4 days; assay type: ADME, organism-based; settings: in vivo, po, 96 h
Summary of the method: (§2)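 Male Wistar rats (170-190 g initial), groups of six, dosed via diet ad libitum for 4 or 10 days, daily dose from food consumption. Liver wet weight measured, expressed as g/100 g final body weight, compared with untreated controls run simultaneously.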

[4] = system: Rattus norvegicus; assay: Hypolipidemic activity in Wistar rat assessed as reduction in plasma cholesterol level at 420 umol/kg/day administered through diet for 4 days; assay type: functional; settings: 96 h; summary of the method: as §1
[5] = system: Rattus norvegicus; assay: Hypolipidemic activity in Wistar rat assessed as reduction in plasma triglyceride level at 420 umol/kg/day administered through diet for 4 days; assay type: functional; settings: 96 h
Summary of the method: (§3)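 Young male Wistar rats (initial weight 170-190 g), groups of six, fed compound mixed into Purina Lab Chow ad libitum for 4 or 10 days; daily dose calculated from food consumption and body weight. Bled by cardiac puncture; plasma cholesterol and triglycerides by automated procedures; percent reduction versus simultaneous untreated controls, Student's t test.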

[6] = system: Rattus norvegicus; assay: Hypolipidemic activity in Wistar rat assessed as reduction in plasma triglyceride level at 443 umol/kg/day administered through diet for 4 days; assay type: functional; settings: 96 h; summary of the method: as §3
[7] = system: Rattus norvegicus; assay: Hypolipidemic activity in Wistar rat assessed as reduction in plasma cholesterol level at 443 umol/kg/day administered through diet for 4 days; assay type: functional; settings: 96 h; summary of the method: as §1
[8] = system: Rattus norvegicus; assay: Increase in cholesterol level in Wistar rat liver at 430 umol/kg/day administered through diet for 4 days; assay type: ADME, organism-based; settings: in vivo, po, 96 h
Summary of the method: (§4)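 Male Wistar rats (170-190 g), six per group, given compound by admixture to lab chow ad libitum for 4 or 10 days, dose derived from food intake. Liver cholesterol determined by automated procedure, expressed as mg/g wet tissue, compared with an untreated control group by Student's t test.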

[9] = system: Rattus norvegicus; assay: Increase in liver weight in Wistar rat at 430 umol/kg/day administered through diet for 4 days; assay type: ADME, organism-based; settings: in vivo, po, 96 h; summary of the method: as §2
[10] = system: Rattus norvegicus; assay: Hypolipidemic activity in Wistar rat assessed as reduction in plasma triglyceride level at 430 umol/kg/day administered through diet for 4 days; assay type: functional; settings: 96 h; summary of the method: as §3
[11] = system: Rattus norvegicus; assay: Hypolipidemic activity in Wistar rat assessed as reduction in plasma cholesterol level at 430 umol/kg/day administered through diet for 4 days; assay type: functional; settings: 96 h; summary of the method: as §1
[12] = system: Rattus norvegicus; assay: Increase in liver weight in Wistar rat at 482 umol/kg/day administered through diet for 4 days; assay type: ADME, organism-based; settings: in vivo, po, 96 h; summary of the method: as §2
[13] = system: Rattus norvegicus; assay: Hypolipidemic activity in Wistar rat assessed as reduction in plasma cholesterol level at 482 umol/kg/day administered through diet for 4 days; assay type: functional; settings: 96 h; summary of the method: as §1
[14] = system: Rattus norvegicus; assay: Hypolipidemic activity in Wistar rat assessed as reduction in plasma triglyceride level at 482 umol/kg/day administered through diet for 4 days; assay type: functional; settings: 96 h; summary of the method: as §3
[15] = system: Rattus norvegicus; assay: Increase in liver weight in Wistar rat at 439 umol/kg/day administered through diet for 4 days; assay type: ADME, organism-based; settings: in vivo, po, 96 h; summary of the method: as §2
[16] = system: Rattus norvegicus; assay: Hypolipidemic activity in Wistar rat assessed as reduction in plasma triglyceride level at 439 umol/kg/day administered through diet for 4 days; assay type: functional; settings: 96 h; summary of the method: as §3
[17] = system: Rattus norvegicus; assay: Hypolipidemic activity in Wistar rat assessed as reduction in plasma cholesterol level at 439 umol/kg/day administered through diet for 4 days; assay type: functional; settings: 96 h; summary of the method: as §1
[18] = system: Rattus norvegicus; assay: Hypolipidemic activity in Wistar rat assessed as reduction in plasma triglyceride level at 471 umol/kg/day administered through diet for 4 days; assay type: functional; settings: 96 h
[19] = system: Rattus norvegicus; assay: Hypolipidemic activity in Wistar rat assessed as reduction in plasma cholesterol level at 471 umol/kg/day administered through diet for 4 days; assay type: functional; settings: 96 h; summary of the method: as §1
[20] = system: Rattus norvegicus; assay: Increase in liver weight in Wistar rat at 471 umol/kg/day administered through diet for 4 days; assay type: ADME, organism-based; settings: in vivo, po, 96 h
[21] = system: Rattus norvegicus; assay: Increase in cholesterol level in Wistar rat liver at 420 umol/kg/day administered through diet for 10 days; assay type: ADME, organism-based; settings: in vivo, po, 240 h; summary of the method: as §4
[22] = system: Rattus norvegicus; assay: Hypolipidemic activity in Wistar rat assessed as reduction in plasma triglyceride level at 420 umol/kg/day administered through diet for 10 days; assay type: functional; settings: 240 h; summary of the method: as §3
[23] = system: Rattus norvegicus; assay: Increase in liver weight in Wistar rat at 499 umol/kg/day administered through diet for 4 days; assay type: ADME, organism-based; settings: in vivo, po, 96 h; summary of the method: as §2
[24] = system: Rattus norvegicus; assay: Hypolipidemic activity in Wistar rat assessed as reduction in plasma triglyceride level at 499 umol/kg/day administered through diet for 4 days; assay type: functional; settings: 96 h; summary of the method: as §3
[25] = system: Rattus norvegicus; assay: Hypolipidemic activity in Wistar rat assessed as reduction in plasma cholesterol level at 499 umol/kg/day administered through diet for 4 days; assay type: functional; settings: 96 h; summary of the method: as §1
[26] = system: Rattus norvegicus; assay: Hypolipidemic activity in Wistar rat assessed as reduction in plasma cholesterol level at 401 umol/kg/day administered through diet for 4 days; assay type: functional; settings: 96 h
Summary of the method: (§5)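 Young male Wistar rats, 170-190 g at start, in groups of six, given compound mixed into Purina Lab Chow ad libitum for 4 or 10 days as stated. Daily dose was calculated from food consumption and body weight. Plasma was taken by cardiac puncture at the end and cholesterol measured by automated procedure. Results are % reduction versus a concurrent untreated control group, with Student's t test.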

[27] = system: Rattus norvegicus; assay: Hypolipidemic activity in Wistar rat assessed as reduction in plasma triglyceride level at 401 umol/kg/day administered through diet for 4 days; assay type: functional; settings: 96 h; summary of the method: as §3
[28] = system: Rattus norvegicus; assay: Increase in liver weight in Wistar rat at 401 umol/kg/day administered through diet for 4 days; assay type: ADME, organism-based; settings: in vivo, po, 96 h; summary of the method: as §2
[29] = system: Rattus norvegicus; assay: Hypolipidemic activity in Wistar rat assessed as reduction in plasma cholesterol level at 374 umol/kg/day administered through diet for 4 days; assay type: functional; settings: 96 h; summary of the method: as §5
[30] = system: Rattus norvegicus; assay: Hypolipidemic activity in Wistar rat assessed as reduction in plasma triglyceride level at 374 umol/kg/day administered through diet for 4 days; assay type: functional; settings: 96 h; summary of the method: as §3
[31] = system: Rattus norvegicus; assay: Increase in liver weight in Wistar rat at 374 umol/kg/day administered through diet for 4 days; assay type: ADME, organism-based; settings: in vivo, po, 96 h; summary of the method: as §2
[32] = system: Rattus norvegicus; assay: Increase in liver weight in Wistar rat at 491 umol/kg/day administered through diet for 4 days; assay type: ADME, organism-based; settings: in vivo, po, 96 h
[33] = system: Rattus norvegicus; assay: Hypolipidemic activity in Wistar rat assessed as reduction in plasma cholesterol level at 491 umol/kg/day administered through diet for 4 days; assay type: functional; settings: 96 h; summary of the method: as §1
[34] = system: Rattus norvegicus; assay: Hypolipidemic activity in Wistar rat assessed as reduction in plasma triglyceride level at 491 umol/kg/day administered through diet for 4 days; assay type: functional; settings: 96 h

Compound: CCCCCCCCCCCC(=O)Nc1ccc(C(=O)OCC)cc1
inhibition in vivo at 489 µmol/kg [1]: 0%
inhibition in vivo at 489 µmol/kg [2]: 0%

Activity [3]: 0%
Compound: CCCCCCCCCCCCCCOc1ccc(C(=O)C(F)(F)F)o1
inhibition in vivo at 420 µmol/kg [4]: 2%
inhibition in vivo at 420 µmol/kg [5]: 30%

Compound: CCCCCCCCCCCCCCSc1ccc(C(=O)O)o1
inhibition in vivo at 443 µmol/kg [6]: 62%
inhibition in vivo at 443 µmol/kg [7]: 18%

Activity [8]: 0%
Activity [9]: 8%
Compound: CCCCCCCCCCCCCCOc1ccc(C(=O)OC)o1
inhibition in vivo at 430 µmol/kg [10]: 67%
inhibition in vivo at 430 µmol/kg [11]: 32%

Activity [12]: 7%
Compound: CCCCCCCCCCCCCCOc1ccc(C(N)=O)o1
inhibition in vivo at 482 µmol/kg [13]: 0%
inhibition in vivo at 482 µmol/kg [14]: 14%

Activity [15]: 1%
Compound: CCCCCCCCCCCCCCOc1ccc(C(=O)OCC)c(O)c1
inhibition in vivo at 439 µmol/kg [16]: 0%
inhibition in vivo at 439 µmol/kg [17]: 0%

Activity [20]: 5%
Compound: CCCCCCCCCCCCCCOc1ccc(C(=O)O)c(C)c1
inhibition in vivo at 471 µmol/kg [18]: 27%
inhibition in vivo at 471 µmol/kg [19]: 6%

Activity [21]: 18%
Activity [3]: 0%
Compound: CCCCCCCCCCCCCCCCCCOc1ccc(C(=O)O)o1
inhibition in vivo at 420 µmol/kg [22]: 53%
inhibition in vivo at 420 µmol/kg [4]: 18%

Activity [23]: 0%
Compound: CCCCCCCCCCCCCCOc1ccc(C(C)=O)o1
inhibition in vivo at 499 µmol/kg [24]: 21%
inhibition in vivo at 499 µmol/kg [25]: 0%

Activity [9]: 3%
Activity [28]: 0%
Compound: CCCCCCCCCCCCCCCCOc1cccc(C(=O)OC)c1
inhibition in vivo at 401 µmol/kg [26]: 0%
inhibition in vivo at 401 µmol/kg [27]: 0%
inhibition in vivo at 430 µmol/kg [10]: 0%
inhibition in vivo at 430 µmol/kg [11]: 0%

Activity [31]: 0%
Compound: CCCCCCCCCCCCCCCCOc1ccc(C(=O)CCC(=O)O)cc1
inhibition in vivo at 374 µmol/kg [29]: 15%
inhibition in vivo at 374 µmol/kg [30]: 42%

Activity [32]: 0%
Compound: CCCCCCCCCCCCCCOc1ccccc1C(=O)OC
inhibition in vivo at 491 µmol/kg [33]: 0%
inhibition in vivo at 491 µmol/kg [34]: 0%

Activity [8]: 18%
Activity [9]: 3%
Compound: CCCCCCCCCCCCCCOc1ccc(/C=C/C(=O)OC)cc1
inhibition in vivo at 430 µmol/kg [10]: 67%
inhibition in vivo at 430 µmol/kg [11]: 28%
